# Test system: Platelet
# Test: Inhibition of collagen-induced platelet aggregation in human platelet-rich plasma
# Format: functional, cell-free
# How it was run: (§1)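 Citrated human PRP from forearm-vein blood (3.8% citrate 1:9, spun 1250 rpm for 18 min at room temperature), adjusted to […] with PPP. Platelets stirred at 1000 rpm and preincubated 3 min at 37 °C with compound or 0.25% DMSO. Inducers were ADP 6 µM, adrenalin 2 µM, arachidonic acid 100 µM, or collagen. Turbidimetric aggregometry read-out; IC50 given as mean ± SE.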
row,SMILES,IC50
1,COc1ccc(/C=C\c2cc(O)cc(O)c2)cc1,33.9 µg

# Test system: Platelet
# Test: Inhibition of arachidonic acid-induced platelet aggregation in human platelet-rich plasma
# Format: functional, cell-free
# How it was run: as §1
row,IC50,SMILES
1,57.2 µg/mL,OC[C@H]1O[C@@H](Oc2cc(O)cc(/C=C/c3ccc(O)cc3)c2)[C@H](O)[C@@H](O)[C@@H]1O [PICEID]

# Test system: Platelet
# Test: Inhibition of adenosine diphosphate-induced platelet aggregation in human platelet-rich plasma
# Format: functional, cell-free
# How it was run: as §1
row,IC50,SMILES
1,300 µg/mL,COc1ccc(/C=C/c2cc(O)cc(O[C@@H]3O[C@H](CO)[C@@H](O)[C@H](O)[C@H]3O)c2)cc1
2,300 µg/mL,COc1ccc(/C=C/c2cc(O[C@@H]3O[C@H](CO)[C@@H](O)[C@H](O)[C@H]3O)cc(O[C@@H]3O[C@H](CO)[C@@H](O)[C@H](O)[C@H]3O)c2)cc1
3,300 µg/mL,COc1ccc(/C=C/c2cc(OC)c(OC)c(OC)c2)c(O[C@@H]2O[C@H](CO)[C@@H](O)[C@H](O)[C@H]2O)c1
4,300 µg/mL,COc1ccc(/C=C\c2cc(O[C@@H]3O[C@H](CO)[C@@H](O)[C@H](O)[C@H]3O)cc(O[C@@H]3O[C@H](CO)[C@@H](O)[C@H](O)[C@H]3O)c2)cc1
5,198 µg/mL,COc1ccc(/C=C\c2cc(O)cc(O[C@@H]3O[C@H](CO)[C@@H](O)[C@H](O)[C@H]3O)c2)cc1
6,60.6 µg/mL,COc1ccc(/C=C\c2cc(OC)c(OC)c(OC)c2)c(O)c1O [COMBRETASTATIN A-1]
7,84.9 µg/mL,OC[C@H]1O[C@@H](Oc2cc(O)cc(/C=C/c3ccc(O)cc3)c2)[C@H](O)[C@@H](O)[C@@H]1O [PICEID]
8,120 µg/mL,OC[C@H]1O[C@@H](Oc2cc(O)cc(/C=C\c3ccc(O)cc3)c2)[C@H](O)[C@@H](O)[C@@H]1O [Z-PICEID]

row,SMILES,IC50
1,COc1ccc(/C=C\c2cc(O)cc(O)c2)cc1,101 µg/mL
2,COc1ccc(/C=C/c2cc(OC)c(OC)c(OC)c2)c(O)c1,300 µg/mL
3,COc1ccc(/C=C\c2cc(OC)c(OC)c(OC)c2)cc1O [COMBRETASTATIN A4],75.2 µg/mL
4,COc1ccc(/C=C/c2cc(O)cc(O)c2)cc1 [RESVERATROL 4'-METHYL ETHER],119 µg/mL
